# A selection: hits, their analogues and other compounds. The true share with any hit is near 3.2%.
# Hck-Nef inh: blocks Nef-activated human Hck kinase; AID 463187; 220,000 tested, 0.68% active; inhibition, % at 20 µM; Recombinant Hck-YEEI plus Nef, Z-Lyte FRET kinase assay;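 active = Hck-Nef kinase inhibition above about 50%, limit read from the data; inactive = inhibition below that limit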;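 also: 0% = DMSO with Hck plus Nef and 100% = Hck alone without Nef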
# Bim-Mcl-1: human Bim-Mcl-1 interaction inhibition | Q07820 | Bead-based flow cytometry, Bim peptide-Mcl-1 binding | inhibition, % at 10 µM | 190,000 tested, 0.1% active | AID 1009; in the data active = inhibition above about 40%;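 also: 0% = no compound tracer wells and 100% = peptide blocker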
# 14-3-3 Bad inh: disrupts binding of bovine 14-3-3 zeta to phospho-Bad peptide; P63103; TR-FRET 14-3-3zeta/Dy647-pBad peptide displacement, 1 h; inhibition, % at 21.7 µM; 220,000 tested, 0.71% active; AID 781;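 active = inhibition above about 70%, limit read from the data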;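 also: 0% = full 14-3-3 plus peptide FRET controls and 100% = background without 14-3-3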
# Target sequence (P63103 whole entry, looked up): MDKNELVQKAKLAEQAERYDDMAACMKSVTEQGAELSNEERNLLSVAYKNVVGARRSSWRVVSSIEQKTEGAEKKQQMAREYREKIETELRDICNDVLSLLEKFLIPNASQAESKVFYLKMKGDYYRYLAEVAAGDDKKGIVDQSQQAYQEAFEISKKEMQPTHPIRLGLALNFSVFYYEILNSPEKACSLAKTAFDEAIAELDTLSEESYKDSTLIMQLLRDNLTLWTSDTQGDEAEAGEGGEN
# Mcl1-Noxa inh: Mcl-1/Noxa interaction inhibition. Q07820. TR-FRET Mcl-1/Noxa peptide binding, 2 h. inhibition, % at 21.7 µM. 220,000 tested, 1.5% active. AID 1022;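 active = compounds that cut the protein-peptide binding signal by more than 50% relative to plate controls in a single-dose test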;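 also: His-tagged Mcl-1 with rhodamine Noxa BH3 peptide and terbium anti-His antibody; 0% = Mcl-1 plus Noxa peptide wells and 100% = peptide-only wells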
# Mcl1-Bid inh: Mcl-1/Bid interaction inhibition; Q07820; TR-FRET Mcl-1/Bid-Dy647 peptide binding, 1536-well; AID 1021; inhibition, % at 21.7 µM; 220,000 tested, 0.97% active;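 active = compounds that cut the binding signal by more than half at the single screening dose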;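 also: His-tagged Mcl-1 with europium anti-His antibody binding Bid BH3 peptide; 0% = Mcl-1 plus peptide wells and 100% = peptide-only wells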
# Calb biofilm kill: mixture kills Candida albicans biofilm cells. C. albicans biofilm persisters + clotrimazole, fluorescence viability; primary screen in compound mixtures of four per well. inhibition, % at 7.6 µM. 120,000 tested, 0.02% active. AID 1242;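 active = inhibition above 30.3% in the primary screen of four-compound pools, then above 30% when the compound was retested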;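 also: compounds exposed to preformed 24 h biofilms for 48 h; 0% = untreated biofilm control and 100% = clotrimazole plus chlorhexidine kill blank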
#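 Probe or stimulus – Clotrimazole 50 µg/mL co-treatment · System – C. albicans biofilms · Schedule – 24 h biofilm formation, then 48 h compound exposure, 37 °C · Evaluation – percent inhibition of biofilm viability · Technique – 2-h Alamar Blue fluorescence, 535/590 nm excitation/emission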
# Starred values were filed as active, the others as inactive; x = not tested or not shown; ! = repeats disagree.
SMILES,Hck-Nef inh,Bim-Mcl-1,14-3-3 Bad inh,Mcl1-Noxa inh,Mcl1-Bid inh,Calb biofilm kill
NC(=O)CSc1nnc(-c2cccc(S(=O)(=O)N3CCCCC3)c2)o1,15.3,x,84.5*,15.7,-29.8,11.4
Cc1cccn2cc(CCNS(=O)(=O)c3cccs3)nc12,20.6,x,-1.0,7.4,-22.9,10.4
CCCC(C)NC(=O)c1c2c(nc3ccccc13)CCC2 (stereo not drawn),24.3,6.0,14.8,37.6,-22.8,12.2
O=C(CN(Cc1cccs1)C(=O)CNS(=O)(=O)c1ccc(F)cc1)NCC1CCCO1 (stereo not drawn),-19.7,0.0,-8.5,13.1,-25.2,8.3
COc1ccccc1C(=O)N1CCN(c2ccccn2)CC1,0.3,-2.0,-9.6,2.9,-5.5,x
CCN1c2ccccc2N(C)C1(C)c1ccccc1 (stereo not drawn),-1.8,2.0,34.2,85.5*,29.6,12.6
CCC(C)(C)n1nnnc1C(c1cc(OC)ccc1OC)N1CCN(Cc2ccccc2)CC1 (stereo not drawn),20.7,1.0,-11.9,-0.2,-10.0,2.5
Cn1nnnc1P(=O)(c1ccccc1)c1ccccc1,-0.6,-2.0,-7.2,-0.4,-5.1,x
O=C(/C=C/c1ccccc1)NCCc1ccc2c(c1)OCCO2,1.9,-5.0,-0.3,18.8,-3.1,6.4
CN(C)c1ccc(NC(=O)c2ccc([N+](=O)[O-])cc2Cl)cc1,5.7,-4.0,-15.2,74.0*,-19.1,4.6
Cc1ccccc1-n1c(SCC(=O)N/N=C/C=C/c2ccccc2[N+](=O)[O-])nc2ccccc2c1=O,2.8,-1.0,-1.1,63.1*,-0.4,3.7
COCCCn1c(=O)/c(=C\c2ccccc2OC(C)C)s/c1=C(/C#N)C(=O)Nc1ccc(C(=O)O)cc1,7.0,x,10.1,62.7*,-21.8,9.7
CCOc1ccc(N2C(=O)CC(/C=C3/N(C)c4ccccc4C3(C)C)C2=O)cc1 (stereo not drawn),13.1,-2.0,-21.4,2.3,-27.3,x
NS(=O)(=O)c1ccc(CNC(=O)c2cc(-c3ccccn3)nc3ccc(Cl)cc23)cc1,21.9,1.0,-14.8,54.4*,-62.5,9.4
CN1CCN(S(=O)(=O)c2ccc(N3CCN(S(=O)(=O)/C=C/c4ccccc4)CC3)nc2)CC1,3.2,-8.0,71.6*,3.9,-7.0,x
O=C(CSc1nccc(=O)[nH]1)c1ccccc1Br,4.8,-2.0,-4.0,-9.0,70.9*,x
Cc1cc(C)c2c(=O)n(CC(=O)N3CCC(N4CCCCC4)CC3)sc2n1,0.7,-2.0,17.2,46.1,-52.5,x
CSCCCNC(=S)N1CCc2ccccc2C1,21.5,0.0,-22.5,10.5,-48.6,-5.0
Cc1cccn2c(=O)c3cc(C#N)c(=NC(=O)c4ccncc4)n(CCCOC(C)C)c3nc12,31.7,-1.0,-6.8,6.3,14.1,x
CC(=O)Nc1sc(N/N=C\c2ccco2)nc1-c1cccs1,0.8,-5.0,-1.4,73.5*,-74.2,15.0
COc1ccc(CCNC(=O)CSc2nc(C)nc3sccc23)cc1OC,24.0,x,3.4,2.2,-20.7,17.2
COc1cccc2sc(N(C)c3ccccc3)nc12,0.1,0.0,10.6,16.0,-35.3,x
CCn1cc(C(=O)NCc2ccco2)c(=O)c2cc(S(=O)(=O)N3CCCCCC3)ccc21,1.0,0.0,2.4,12.3,-12.9,x
Cc1cc(C)nc(N/N=C/C2=C(N3CCOCC3)C(=C/c3ccccc3)/CC2)n1,0.9,-3.0,-0.9,52.8*,-21.4,6.0
O=C(Nc1ccc2oc(-c3cccnc3)nc2c1)c1cc2ccccc2o1,2.9,1.0,-248.9,30.7,37.6,x
SMILES,Hck-Nef inh,Bim-Mcl-1,14-3-3 Bad inh,Mcl1-Noxa inh,Mcl1-Bid inh,Calb biofilm kill
C#CC[N+]1(CC#Cc2ccccc2)CCOCC1,-14.5,-2.0,-1.7,16.5,-13.1,x
Cc1noc(C)c1COc1ccc(CC(=O)NCc2ccccc2)cc1,22.0,4.0,-4.6,2.8,-20.4,-3.7
CC1Cc2ccccc2N1C(=O)CSc1nccc(=O)[nH]1 (stereo not drawn),18.3,-1.0,-1.6,6.9,-16.4,15.3
CN(C)c1ccc(NC(=O)c2cn(-c3ccccc3)nc2-c2cccs2)cc1,2.1,-4.0,-13.4,76.8*,28.3,x
CN(C)C(CNC(=S)Nc1cccc(Cl)c1)c1cccnc1 (stereo not drawn),24.2,-4.0,-23.6,7.6,-37.3,7.0
COc1ccc(Cc2nc3ccccc3n2CC(=O)N/N=C/c2ccc(C)cc2O)cc1OC,-2.8,-87.0,83.1*,-97.4,3.9,18.5
COc1ccc(N=Nc2ccc(O)c3ncccc23)cc1,20.7,x,3.3,-1.6,72.9*,-6.0
C=CCNCCOCCOc1ccc(C)cc1[N+](=O)[O-],1.0,-2.0,75.1*,14.2,27.3,x
